Consider 22 compounds from ChEMBL document CHEMBL1142446, “Discovery of 3-acetyl-4-hydroxy-2-pyranone derivatives and their difluoridoborate complexes as a novel class of HIV-1 integrase inhibitors” (Bioorg Med Chem, 2008).

Broadly, the IC50 is the concentration that gives 50% inhibition. Low readings indicate higher potency, high ones lower potency.

The source made the active and inactive calls. No cut-off for these calls is given here.

In data set [1] the target is T1, Human immunodeficiency virus type 1 integrase (Human immunodeficiency virus 1, UniProt Q7ZJM1). Kind of data set: Inhibition of wild-type HIV1 integrase 3'-end processing activity. The method, boiled down:
(§1)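 Recombinant wild-type HIV-1 integrase (200 nM final) preincubated with inhibitor for 30 min at 30 °C in 25 mM MOPS pH 7.2 with 50 mM NaCl, 7.5 mM MnCl2, 10% DMSO, BSA and thiols. Then 20 nM 5′-³²P-labeled 21-mer duplex substrate (21top/21bot) was added for 1 h. Quenched in formamide dye and resolved on denaturing 20% polyacrylamide–urea gel. Selectivity index = IC50(3′-processing)/IC50(strand transfer).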

A short description of data set [2]: Cytotoxicity against human HCT 116 cells after 72 hrs by MTT assay. The class given is cell-based. As to conditions: hct-116, 72 h. The method, boiled down: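 HCT-116 monolayers were seeded at 8 × 10³ cells/well and attached overnight. Compounds in RPMI-1640 with 10% […] were added at a single final concentration of 10 and exposed for 72 h. MTT was then added for 4 h, crystals were dissolved in DMSO, and absorbance was read at 570 nm against blanks.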

Data set [3] addresses T1, Human immunodeficiency virus type 1 integrase. As to the kind of experiment: Inhibition of wild-type HIV1 integrase strand transfer activity. The method, boiled down: as §1
Data set [4] addresses Human immunodeficiency virus type 1 integrase (Human immunodeficiency virus 1) (UniProt Q7ZJM1). Kind of data set: Selectivity index, ratio of IC50 for wild-type HIV1 integrase 3'-end processing activity to IC50 for wild-type HIV1 integrase strand transfer activity. The method, boiled down: as §1
The subject of a further data set is HCT-116 (Homo sapiens). As to the kind of experiment: Cytotoxicity against human HCT 116 cells by MTT assay.

Chain of Human immunodeficiency virus type 1 integrase (Human immunodeficiency virus 1) (Q7ZJM1 as listed by the source): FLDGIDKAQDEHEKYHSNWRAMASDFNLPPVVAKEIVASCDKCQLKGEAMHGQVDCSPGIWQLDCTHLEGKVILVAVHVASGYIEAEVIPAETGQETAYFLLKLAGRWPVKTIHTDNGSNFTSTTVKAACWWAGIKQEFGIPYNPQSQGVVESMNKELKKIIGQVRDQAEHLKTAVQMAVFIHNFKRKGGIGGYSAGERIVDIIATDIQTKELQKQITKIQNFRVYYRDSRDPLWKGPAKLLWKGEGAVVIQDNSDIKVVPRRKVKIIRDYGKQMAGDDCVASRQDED
T1 sequence (Q7ZJM1 whole entry): as the sequence (Q7ZJM1 as listed by the source) above

Turning to `COc1ccc(Br)cc1/C=C/C(=O)c1c(O)cc(/C=C/c2ccc(N(C)C)cc2)oc1=O`, the IC50 was over 100 µM in data set [1] and 100 µM in data set [3]. Besides, the Activity in data set [2] is over 10 µM.
On the same counts, the results for `COc1ccc(/C=C/C(=O)c2c(O)cc(/C=C/c3ccc(N(C)C)cc3)oc2=O)cc1` are over 100 µM, over 100 µM and over 10 µM.
On to `Cc1cc2c(c(=O)o1)C(/C=C/c1ccc(F)cc1)=[O+][B-](F)(F)O2`, for which, in data set [4], the Ratio IC50 was determined as 0.6. Further, the IC50 in data set [1] turned out to be 9 µM; in data set [3], 16 µM. In addition, the Activity in data set [2] was over 10 µM.
Regarding `Cc1cc(O)c(C(=O)/C=C/C=C/c2ccc(N(C)C)cc2)c(=O)o1`, the concentration for half-maximal inhibition (IC50) in data set [1] and in data set [3] was over 100 µM each time. In data set [2], this compound showed an Activity of over 10 µM.
On to `CN(C)c1ccc(/C=C/C(=O)c2c(O)cc(/C=C/c3ccc(N(C)C)cc3)oc2=O)cc1`, for which the IC50 in data set [1] and in data set [3] was over 100 µM in each case. The compound also yielded an Activity in data set [2] of over 10 µM.
Regarding `Cc1cc2c(c(=O)o1)C(/C=C/C=C/c1ccc(N(C)C)cc1)=[O+][B-](F)(F)O2`, the IC50 is over 100 µM in data set [1] and 100 µM in data set [3]. Further, the Activity in data set [2] is over 10 µM.
Regarding `Cc1cc2c(c(=O)o1)C(/C=C/c1ccc(N(C)C)cc1)=[O+][B-](F)(F)O2`, the Ratio IC50 in data set [4] is over 1.8. Further, the half-maximal inhibitory concentration (IC50) in data set [1] was over 100 µM; in data set [3] it was 56 µM. In data set [2], the Activity is over 10 µM.
As to `Cc1cc2c(c(=O)o1)C(/C=C/c1ccc(N(C)C)s1)=[O+][B-](F)(F)O2`, the IC50 in data set [1] and in data set [3] was over 100 µM throughout. For the same compound, in data set [2], the Activity is over 10 µM.
In the case of `CC[NH+](CC)CC.Cc1cc2c(c(=O)o1)C(/C=C/C=C1\O[B-](F)(F)Oc3cc(C)oc(=O)c31)=[O+][B-](F)(F)O2`, the Ratio IC50 in data set [4] came out at 1.9. In addition, the IC50 in data set [1] was found to be 13 µM; in data set [3], 7 µM. Moreover, the Activity in data set [2] was over 10 µM. Besides, the outcome in the data set with HCT-116 (Homo sapiens) was inactive.
Regarding `COc1ccc(Br)cc1/C=C/C1=[O+][B-](F)(F)Oc2cc(/C=C/c3ccc(N(C)C)cc3)oc(=O)c21`, the half-inhibitory concentration (IC50) in data set [1] and in data set [3] was over 100 µM throughout. This compound returned an Activity in data set [2] of over 10 µM.
For the compound `Cc1cc2c(c(=O)o1)C(/C=C/c1ccc(Br)s1)=[O+][B-](F)(F)O2`, in data set [4], the Ratio IC50 was found to be 3.2. The 50% inhibitory concentration (IC50) worked out at 9 µM in data set [1] and 3 µM in data set [3]. Besides, the Activity in data set [2] is over 10 µM. Also, the outcome with HCT-116 (Homo sapiens) was inactive.
For `COc1ccc(/C=C/C=C/C2=[O+][B-](F)(F)Oc3cc(C)oc(=O)c32)cc1` the same measures were 2.5, 11 µM, 4 µM, over 10 µM and “inactive”.
Turning to `CN(C)c1ccc(/C=C/C2=[O+][B-](F)(F)Oc3cc(/C=C/c4ccc(N(C)C)cc4)oc(=O)c32)cc1`, the IC50 in data set [1] and in data set [3] was over 100 µM in each case. Further, the Activity in data set [2] was over 10 µM.
With `Cc1cc2c(c(=O)o1)C(/C=C/C=C1/N(C)c3ccccc3C1(C)C)=[O+][B-](F)(F)O2`, the IC50 in data set [1] and in data set [3] was over 100 µM in each case. For the same compound, in data set [2], the Activity was over 10 µM.
For `Cc1cc(O)c(C(=O)/C=C/c2ccc(Br)cc2)c(=O)o1`, the half-maximal inhibitory concentration (IC50) in data set [1] and in data set [3] was over 100 µM throughout. Moreover, the Activity in data set [2] is over 10 µM.
With `Cc1cc(O)c(C(=O)/C=C/c2ccc(N(C)C)s2)c(=O)o1`, the Ratio IC50 in data set [4] was found to be 1.8. In addition, the 50% inhibitory concentration (IC50) amounted to 19 µM in data set [1] and 11 µM in data set [3]. In data set [2], the Activity is over 10 µM.
For the compound `COc1ccc(/C=C/C=C/C(=O)c2c(O)cc(C)oc2=O)cc1`, the Ratio IC50 in data set [4] is over 2.6. For the same compound, the IC50 in data set [1] is over 100 µM; in data set [3], 39 µM. Moreover, the Activity in data set [2] was over 10 µM.
As to `COc1ccc(/C=C/C2=[O+][B-](F)(F)Oc3cc(/C=C/c4ccc(N(C)C)cc4)oc(=O)c32)cc1`, the concentration for half-maximal inhibition (IC50) in data set [1] and in data set [3] was over 100 µM each time. Also, the Activity in data set [2] was over 10 µM.
For `Cc1cc(O)c(C(=O)/C=C/C=C2/N(C)c3ccccc3C2(C)C)c(=O)o1`, the IC50 in data set [1] and in data set [3] was over 100 µM each time. The Activity in data set [2] is over 10 µM.
In the case of `Cc1cc(O)c(C(=O)/C=C/c2ccc(Br)s2)c(=O)o1`, the Ratio IC50 in data set [4] was 2.8. For the same compound, the IC50 in data set [1] came to 65 µM; in data set [3] it was 23 µM. Besides, the Activity in data set [2] is over 10 µM.
Turning to `Cc1cc(O)c(C(=O)/C=C/c2ccc(F)cc2)c(=O)o1`, in data set [4], the Ratio IC50 was under 0.7. The 50% inhibitory concentration (IC50) in data set [1] was 64 µM; in data set [3] it was over 100 µM. Also, the Activity in data set [2] is over 10 µM.
As to `Cc1cc2c(c(=O)o1)C(/C=C/c1ccc(Br)cc1)=[O+][B-](F)(F)O2`, the Ratio IC50 in data set [4] turned out to be 3.3. The values for the half-inhibitory concentration (IC50) in data set [1] and in data set [3] were 12 µM and 4 µM, respectively. The same compound had an Activity in data set [2] of over 10 µM. The result with HCT-116 (Homo sapiens) was inactive.
